The text below walks through data of ChEMBL document CHEMBL1811883, “The combination of 4-anilinoquinazoline and cinnamic acid: a novel mode of binding to the epidermal growth factor receptor tyrosine kinase” (Bioorg Med Chem, 2011).

The term IC50 denotes the concentration needed to halve the response being measured.

The test system of experiment [1] is A549. As to the kind of experiment: Antiproliferative activity against human A549 cells after 48 hrs by MTT assay. The format is functional, cell-based. The settings on record: A549, 48 h. In a few lines:
(§1)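 Cells exposed to compound at final concentrations from 0.01 to 100 (µg/mL per text) for 48 h. MTT (5 mg/mL in PBS) added for 6 h, then 10% SDS in 0.01 N HCl for a further 4 h at 37 °C. Absorbance read at 570 nm; survival expressed relative to untreated cells.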

For experiment [2], the system named is B16-F10. As to the kind of experiment: Antiproliferative activity against mouse B16F10 cells assessed as inhibition of serum-stimulated cell growth after 48 hrs by MTT assay. The settings on record: B16-F10, 48 h. Type of experiment: functional, cell-based. The procedure, abridged: as §1
For experiment [3], the target named is Epidermal growth factor receptor (Homo sapiens, UniProt P00533). Briefly: Inhibition of recombinant EGFR expressed in baculovirus infected Sf9 cells after 1 hr by DELFIA/time-resolved fluorimetry assay.
Experiment [4] has as its system A431 (Homo sapiens). As to the kind of experiment: Antiproliferative activity against human A431 cells expressing EGFR assessed as inhibition of basal cell growth after 48 hrs by MTT assay. The conditions noted are these: A431, 48 h. In general terms: Tetrazolium assays rely on reduction of a dye to a coloured formazan, in cell work by metabolically active cells.

SMILES strings stand for the structures. In brackets after ≈: the same amount, converted by molar mass.

Chain of Epidermal growth factor receptor (P00533 whole entry): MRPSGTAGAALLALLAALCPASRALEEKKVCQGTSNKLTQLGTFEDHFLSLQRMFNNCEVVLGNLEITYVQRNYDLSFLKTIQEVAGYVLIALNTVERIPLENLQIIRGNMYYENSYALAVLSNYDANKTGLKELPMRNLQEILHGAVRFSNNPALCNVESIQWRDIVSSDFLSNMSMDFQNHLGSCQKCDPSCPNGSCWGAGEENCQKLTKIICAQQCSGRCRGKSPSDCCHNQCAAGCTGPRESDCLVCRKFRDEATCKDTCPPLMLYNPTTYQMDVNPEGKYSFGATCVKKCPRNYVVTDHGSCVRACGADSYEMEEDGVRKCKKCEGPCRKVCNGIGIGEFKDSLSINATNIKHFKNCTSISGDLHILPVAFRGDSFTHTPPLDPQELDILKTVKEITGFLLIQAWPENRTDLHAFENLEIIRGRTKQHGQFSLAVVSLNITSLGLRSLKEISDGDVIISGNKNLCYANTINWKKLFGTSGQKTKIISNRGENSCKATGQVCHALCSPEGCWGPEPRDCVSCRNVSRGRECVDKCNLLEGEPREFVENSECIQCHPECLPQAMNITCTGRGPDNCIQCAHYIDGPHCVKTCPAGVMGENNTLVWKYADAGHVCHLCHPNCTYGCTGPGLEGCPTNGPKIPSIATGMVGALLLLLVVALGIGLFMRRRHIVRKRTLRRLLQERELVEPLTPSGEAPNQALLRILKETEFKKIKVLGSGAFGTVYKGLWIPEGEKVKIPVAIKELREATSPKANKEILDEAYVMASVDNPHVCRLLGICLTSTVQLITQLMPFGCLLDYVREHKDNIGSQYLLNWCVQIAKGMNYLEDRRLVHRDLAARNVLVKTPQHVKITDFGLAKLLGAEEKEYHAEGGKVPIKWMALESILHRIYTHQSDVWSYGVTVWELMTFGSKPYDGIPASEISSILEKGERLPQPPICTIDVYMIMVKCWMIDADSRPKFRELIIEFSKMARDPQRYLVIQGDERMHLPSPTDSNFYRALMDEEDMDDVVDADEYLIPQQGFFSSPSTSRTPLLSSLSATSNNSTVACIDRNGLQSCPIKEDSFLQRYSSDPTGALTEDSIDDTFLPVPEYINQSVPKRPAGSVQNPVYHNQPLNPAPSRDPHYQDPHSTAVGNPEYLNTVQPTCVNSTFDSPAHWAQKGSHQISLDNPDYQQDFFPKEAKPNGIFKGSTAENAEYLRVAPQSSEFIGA

For the molecule `O=C(/C=C/c1ccccc1)Nc1ccc2ncnc(Nc3cccc(Br)c3)c2c1`, the IC50 in experiment [1] stood at 3.96 µg/mL (≈ 8.89 µM); in experiment [2], 1.45 µg/mL (≈ 3.26 µM).
In the case of `O=C(/C=C/c1ccc(Cl)cc1)Nc1ccc2ncnc(Nc3cccc(Br)c3)c2c1`, the IC50 in experiment [1] stood at 1.06 µg/mL (≈ 2.21 µM); in experiment [2] it was 0.38 µg/mL (≈ 0.792 µM); in experiment [3] it was 1.21 µM.
As to `O=C(/C=C/c1ccccc1Cl)Nc1ccc2ncnc(Nc3cccc(Br)c3)c2c1`, the IC50 was 6.63 µg/mL (≈ 13.8 µM) in experiment [1] and 2 µg/mL (≈ 4.17 µM) in experiment [2].
As for `O=C(/C=C/c1ccc(Br)cc1)Nc1ccc2ncnc(Nc3cccc(Br)c3)c2c1`, the results for the IC50 in experiment [1] and in experiment [2] were 15.3 µg/mL (≈ 29.2 µM) and 10.7 µg/mL (≈ 20.3 µM), respectively.
Consider `O=C(/C=C/c1ccccc1Br)Nc1ccc2ncnc(Nc3cccc(Br)c3)c2c1`, for which the IC50 in experiment [1] came out at 2.38 µg/mL (≈ 4.54 µM); in experiment [2] it was 0.92 µg/mL (≈ 1.76 µM); in experiment [3], 4.28 µM.
As for `COc1ccc(/C=C/C(=O)Nc2ccc3ncnc(Nc4cccc(Br)c4)c3c2)cc1`, the half-maximal inhibitory concentration (IC50) came out at 3.36 µg/mL (≈ 7.07 µM) in experiment [1], 1.24 µg/mL (≈ 2.61 µM) in experiment [2] and 7.22 µM in experiment [3].
Turning to `COc1ccccc1/C=C/C(=O)Nc1ccc2ncnc(Nc3cccc(Br)c3)c2c1`, the IC50 was determined as 3.55 µg/mL (≈ 7.47 µM) in experiment [1], 1.28 µg/mL (≈ 2.69 µM) in experiment [2] and 7.71 µM in experiment [3].
For the molecule `COc1cccc(/C=C/C(=O)Nc2ccc3ncnc(Nc4cccc(Br)c4)c3c2)c1`, the IC50 in experiment [1] worked out at 2.05 µg/mL (≈ 4.31 µM); in experiment [2] it was 0.87 µg/mL (≈ 1.83 µM); in experiment [3] it was 6.02 µM.
For `O=C(/C=C/c1cccs1)Nc1ccc2ncnc(Nc3cccc(Br)c3)c2c1`, the IC50 in experiment [1] was 4.66 µg/mL (≈ 10.3 µM); in experiment [2] it was 2.51 µg/mL (≈ 5.56 µM).
Consider `Cc1ccc(/C=C/C(=O)Nc2ccc3ncnc(Nc4cccc(Br)c4)c3c2)cc1`, for which the IC50 in experiment [1] amounted to 3.01 µg/mL (≈ 6.55 µM); in experiment [2], 1.39 µg/mL (≈ 3.03 µM).
In the case of `O=C(/C=C/c1ccc([N+](=O)[O-])cc1)Nc1ccc2ncnc(Nc3cccc(Br)c3)c2c1`, the IC50 in experiment [1] came out at 1.85 µg/mL (≈ 3.77 µM); in experiment [2], 0.981 µg/mL (≈ 2 µM); in experiment [3], 5.16 µM; in experiment [4], 1.34 µM.
Regarding `O=C(/C=C/c1ccccc1[N+](=O)[O-])Nc1ccc2ncnc(Nc3cccc(Br)c3)c2c1`, the IC50 in experiment [1] was 0.92 µg/mL (≈ 1.88 µM); in experiment [2], 0.338 µg/mL (≈ 0.689 µM); in experiment [3], 1.02 µM; in experiment [4] it was 0.98 µM.
On to `O=C(/C=C/c1ccccc1)Nc1ccc2ncnc(Nc3cccc(Cl)c3)c2c1`, for which the IC50 in experiment [1] worked out at 1.58 µg/mL (≈ 3.94 µM); in experiment [2] it was 0.68 µg/mL (≈ 1.7 µM); in experiment [3], 3.61 µM.
`O=C(/C=C/c1ccc(Cl)cc1)Nc1ccc2ncnc(Nc3cccc(Cl)c3)c2c1`: the IC50 in experiment [1] came out at 12.4 µg/mL (≈ 28.6 µM); in experiment [2], 9.97 µg/mL (≈ 22.9 µM).
With `O=C(/C=C/c1ccccc1Cl)Nc1ccc2ncnc(Nc3cccc(Cl)c3)c2c1`, the IC50 in experiment [1] was 4.58 µg/mL (≈ 10.5 µM); in experiment [2] it was 1.74 µg/mL (≈ 4 µM).
With `O=C(/C=C/c1ccc(Br)cc1)Nc1ccc2ncnc(Nc3cccc(Cl)c3)c2c1`, the IC50 was found to be 1.86 µg/mL (≈ 3.88 µM) in experiment [1], 0.75 µg/mL (≈ 1.56 µM) in experiment [2] and 3.49 µM in experiment [3].
On to `O=C(/C=C/c1ccccc1Br)Nc1ccc2ncnc(Nc3cccc(Cl)c3)c2c1`, for which the IC50 in experiment [1] is 5.63 µg/mL (≈ 11.7 µM); in experiment [2], 1.65 µg/mL (≈ 3.44 µM).
Consider `COc1cccc(/C=C/C(=O)Nc2ccc3ncnc(Nc4cccc(Cl)c4)c3c2)c1`, for which the IC50 in experiment [1] stood at 2.58 µg/mL (≈ 5.99 µM); in experiment [2] it was 1.05 µg/mL (≈ 2.44 µM); in experiment [3] it was 6.63 µM.
With `O=C(/C=C/c1cccs1)Nc1ccc2ncnc(Nc3cccc(Cl)c3)c2c1`, the IC50 in experiment [1] amounted to 9.23 µg/mL (≈ 22.7 µM); in experiment [2], 4.26 µg/mL (≈ 10.5 µM).
For `Cc1ccc(/C=C/C(=O)Nc2ccc3ncnc(Nc4cccc(Cl)c4)c3c2)cc1`, in that order: 6.03 µg/mL (≈ 14.5 µM) and 2.02 µg/mL (≈ 4.87 µM).
Turning to `O=C(/C=C/c1cccc2ccccc12)Nc1ccc2ncnc(Nc3cccc(Cl)c3)c2c1`, the IC50 in experiment [1] amounted to 1.49 µg/mL (≈ 3.3 µM); in experiment [2], 0.671 µg/mL (≈ 1.49 µM); in experiment [3] it was 2.81 µM.
Consider `O=C(/C=C/c1ccc([N+](=O)[O-])cc1)Nc1ccc2ncnc(Nc3cccc(Cl)c3)c2c1`, for which the IC50 worked out at 5.26 µg/mL (≈ 11.8 µM) in experiment [1], 2.05 µg/mL (≈ 4.6 µM) in experiment [2], 3.45 µM in experiment [3] and 2.13 µM in experiment [4].
`O=C(/C=C/c1ccccc1[N+](=O)[O-])Nc1ccc2ncnc(Nc3cccc(Cl)c3)c2c1`: the IC50 in experiment [1] came out at 0.78 µg/mL (≈ 1.75 µM); in experiment [2] it was 0.3 µg/mL (≈ 0.673 µM); in experiment [4], 0.75 µM.
For `O=C(/C=C/c1cccc([N+](=O)[O-])c1)Nc1ccc2ncnc(Nc3cccc(Br)c3)c2c1`, the IC50 in experiment [3] came out at 0.12 µM; in experiment [4], 0.33 µM.
Turning to `O=C(/C=C/c1cccc([N+](=O)[O-])c1)Nc1ccc2ncnc(Nc3cccc(Cl)c3)c2c1`, the IC50 came out at 0.19 µM in experiment [3] and 0.49 µM in experiment [4].
With `Nc1ccc2ncnc(Nc3cccc(Cl)c3)c2c1`, the IC50 in experiment [4] turned out to be 47 µM.
For `Nc1ccc2ncnc(Nc3cccc(Br)c3)c2c1`, in experiment [4], the 50% inhibitory concentration (IC50) was 42 µM.
As to `C#Cc1cccc(Nc2ncnc3cc(OCCOC)c(OCCOC)cc23)c1` [ERLOTINIB], the IC50 in experiment [2] is 0.02 µg/mL (≈ 0.0508 µM).
